The values below come from ChEMBL document CHEMBL5385869, “Novel 4-aminoquinolines: Synthesis, inhibition of the Mycobacterium tuberculosis enoyl-acyl carrier protein reductase, antitubercular activity, SAR, and preclinical evaluation” (Eur J Med Chem, 2023).

Converted amounts (≈) assume the structure as drawn. “And” between values parts separate entries of the source, which are not always exact repeats. Equal entries are not always repeated.

Test [1] has as its system Mycobacterium tuberculosis. The test can be described thus: Antibacterial activity against MDR Mycobacterium tuberculosis clinical isolate PE-003 measured after 7 days by resazurin dye based assay. The class given is functional. Particulars: PE-003, 168 h, time 7 day. (In general: The colour change of resazurin is a common sign of viable cells or microbes.)
In test [2] the target is T1, Enoyl-[acyl-carrier-protein] reductase [NADH] (Mycobacterium tuberculosis) (UniProt P9WGR1).
T1 sequence (whole entry): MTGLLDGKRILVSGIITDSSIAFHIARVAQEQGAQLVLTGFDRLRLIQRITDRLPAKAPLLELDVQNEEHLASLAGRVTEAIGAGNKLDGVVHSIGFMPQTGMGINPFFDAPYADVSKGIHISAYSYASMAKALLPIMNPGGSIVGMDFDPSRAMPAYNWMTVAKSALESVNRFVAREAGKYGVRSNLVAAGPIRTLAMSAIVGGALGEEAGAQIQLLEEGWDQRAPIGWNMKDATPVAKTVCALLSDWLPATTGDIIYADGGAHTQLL
The test can be described thus: Binding affinity to recombinant Mycobacterium tuberculosis InhA assessed as change in entropy at 2 mM in presence of NADH by Spectrofluorophotometry.

Test [3] has as its system Mycobacterium tuberculosis. Nature of the test: Antibacterial activity against pan-sensitive Mycobacterium tuberculosis H37Rv ATCC 27294 measured after 7 days by resazurin dye based assay. It counts as functional. Particulars: H37Rv ATCC 27294, 168 h, time 7 day. The gist of the method: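 Resazurin reduction microplate assay (REMA) in Middlebrook 7H9 broth with 10% ADC and 5% DMSO. Compounds come from 2 mg/mL DMSO stocks and are 2-fold serially diluted, top concentration 0.08–40 μg/mL depending on solubility. MIC is the lowest concentration preventing the blue-to-pink colour change. Three independent experiments; the reported value is the modal or the highest value.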

Test [4] deals with T1, Enoyl-[acyl-carrier-protein] reductase [NADH] (Mycobacterium tuberculosis). Nature of the test: Binding affinity to recombinant Mycobacterium tuberculosis InhA assessed as change in enthalpy at 2 mM in presence of NADH by Spectrofluorophotometry.
For test [5] the target is unchanged. The test can be described thus: Binding affinity to recombinant Mycobacterium tuberculosis InhA assessed as gibbs free energy change at 2 mM in presence of NADH by Spectrofluorophotometry.

Take `CCOC(=O)c1ccc2nc(C)cc(Nc3ccc(N4CCCCC4)cc3)c2c1`: the MIC – broadly, the lowest concentration that inhibits growth of the organism – in test [1] is 2.5 µg/mL and 6.4 µM; in test [3] it was 12.8 µM (≈ 4.99 µg/mL). In test [2], the deltaS is -54.5 cal/mol/K. The deltaH in test [4] was -23.3 kcal/mol. Besides, in test [5], the deltaG is -7.1 kcal/mol.
